Assay results collected from several papers.
Each line is one published result; the experiments were not run side by side.
Target: Serine/threonine-protein kinase D3 (PRKD3, Homo sapiens, UniProt O94806)
Residues used in one study (O94806 1-890): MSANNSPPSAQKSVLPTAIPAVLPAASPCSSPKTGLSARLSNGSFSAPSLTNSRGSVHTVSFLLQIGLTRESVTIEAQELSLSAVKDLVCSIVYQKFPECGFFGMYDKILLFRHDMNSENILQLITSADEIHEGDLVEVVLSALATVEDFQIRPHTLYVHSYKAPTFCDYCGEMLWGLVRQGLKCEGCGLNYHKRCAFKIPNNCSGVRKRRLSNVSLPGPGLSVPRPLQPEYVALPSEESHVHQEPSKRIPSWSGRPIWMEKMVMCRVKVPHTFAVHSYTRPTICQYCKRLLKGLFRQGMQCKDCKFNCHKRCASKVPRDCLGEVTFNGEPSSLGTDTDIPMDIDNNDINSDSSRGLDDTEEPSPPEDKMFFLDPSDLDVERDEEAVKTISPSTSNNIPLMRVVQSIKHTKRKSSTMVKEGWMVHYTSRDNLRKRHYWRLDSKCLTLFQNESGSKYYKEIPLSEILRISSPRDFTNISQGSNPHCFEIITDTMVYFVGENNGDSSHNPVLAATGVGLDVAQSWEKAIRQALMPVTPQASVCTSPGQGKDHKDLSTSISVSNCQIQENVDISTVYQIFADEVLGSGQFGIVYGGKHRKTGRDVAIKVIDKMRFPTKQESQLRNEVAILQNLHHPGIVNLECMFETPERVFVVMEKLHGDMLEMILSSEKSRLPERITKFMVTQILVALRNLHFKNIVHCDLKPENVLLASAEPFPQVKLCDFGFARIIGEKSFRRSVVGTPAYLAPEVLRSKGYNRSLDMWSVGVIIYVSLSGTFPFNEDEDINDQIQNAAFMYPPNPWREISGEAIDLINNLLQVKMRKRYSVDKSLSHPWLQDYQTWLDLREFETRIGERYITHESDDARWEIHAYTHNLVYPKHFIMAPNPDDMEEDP

Compound | assay | system | setting | measurement | result
c1ccc(CNc2nc(N3CCOc4ccccc43)nc3c2CCCC3)cc1 | target engagement in cells, inhibitor, chemoproteomics | – | 20 mM | inhibition | 2.8%
Cn1c2c(c3ccc(Cl)c(Cl)c31)C(C#N)C1(CCNCC1)NC2=O (racemic) | thermal stability, DSF | – | 10 µM | ΔTm | 2.9 °C
CCCCNc1ncc2c(-c3ccc(F)cc3)nn(C[C@H]3CC[C@H](N)CC3)c2n1 | target engagement in cells, inhibitor, chemoproteomics | – | 20 mM | inhibition | 48.7%
Cc1sc(C(=O)NC2COC2)cc1-n1cc(NC(=O)Nc2c(F)cccc2Cl)cn1 | enzyme activity, inhibitor | – | 10 µM | remaining activity | 105%
O=C(O)c1cc(-c2ccc(C3CCNCC3)cc2)c2ccc(-c3ccc(C(F)(F)F)cc3)cc2c1 | cell-free assay, competition with immobilised ligand | – | 1 µM | remaining binding | 100%
COc1cc(Cl)c(C(=O)N[C@@H](CN[C@H]2CC[C@@H](N)CC2)Cc2ccc(C#N)cc2)cc1-c1ccc(CN[C@H](C)c2ccc(C)cc2)o1 | enzyme activity, inhibitor | – | 1 µM | remaining activity | 93%
O=C(Nc1ccc(Oc2ccc(F)cc2)cc1)N1CCc2ncccc2[C@H]1c1ccc(F)cc1 | cell-free assay, competition with immobilised ligand | – | 1 µM | remaining binding | 98%
CCOc1cc(-c2nncn2C)ccc1Nc1ncc2cc(C)nc(NCC(C)(C)C)c2n1 | enzyme activity, inhibitor, FRET | – | 1 µM | inhibition | < 15%
CN(C)CC#Cc1ccc(OCCCc2sc(N3CCc4cccc(C(=O)Nc5nc6ccccc6s5)c4C3)nc2C(=O)O)c(F)c1 | cell-free assay, competition with immobilised ligand | – | 1 µM | remaining binding | 93%
COc1cc(Nc2c(C#N)cnc3cc(OCCCN4CCN(C)CC4)c(OC)cc23)c(Cl)cc1Cl | cell-free assay | – | 0.5 µM | remaining signal | 42.2%
CC(C)(C)c1nc(-c2cccc(NS(=O)(=O)c3c(F)cccc3F)c2F)c(-c2ccnc(N)n2)s1 | enzyme activity, inhibitor, radiometric | – | 1 µM | remaining activity | 100%
COCCOc1nc(-c2ccc(Cl)nc2)nc2c1CN(C(=O)c1ncn3ccccc13)CC2 | cell-free assay, competition with immobilised ligand | – | 0.1 µM | remaining binding | 94%
Cn1c2c(Cl)c(Cl)ccc2c2cc(N)[nH]c(=O)c21 | thermal stability, DSF | – | 10 µM | ΔTm | 1 °C
O=C1Nc2ccc(Cl)cc2C1=Cc1cc(Cl)c(O)c(Cl)c1 | cell-free assay | – | 0.5 µM | remaining signal | 80.7%
CC/C(=N\NC(=O)NCc1cccc(O)c1)c1ccc(O)c(C)c1O | enzyme activity, inhibitor | – | 0.1 µM | inhibition | 2.2%
COc1cc2ncnc(Nc3ccc(Oc4ccccc4)c(C)c3C)c2cc1OC | enzyme activity, inhibitor | – | 1 µM | inhibition | 8%
O=C(NC[C@@H]1[C@H]2CN(C(=O)OCc3cc(C(F)(F)F)cc(C(F)(F)F)c3)C[C@@H]12)c1ccc2[nH]nnc2c1 | cell-free assay, competition with immobilised ligand | – | 1 µM | remaining binding | 83%
CNc1cc(Oc2cc(C(=O)Nc3cc(N4CCN(C)CC4)cc(C(F)(F)F)c3)ccc2C)ncn1 | target engagement in cells, inhibitor, chemoproteomics | Huh-7 | 1 µM | inhibition | -19.8%
CN1CCC2(CC1)NC(=O)c1c(c3ccc(Cl)c(Cl)c3n1C)C2C#N (racemic) | thermal stability, DSF | – | 10 µM | ΔTm | 2 °C
CC(C)(O)[C@H]1CC[C@H](Nc2ccc3ncc(-c4cccc(C(F)(F)F)c4)n3n2)CC1 | enzyme activity, inhibitor | – | 1 µM | remaining activity | 91.2%
Cc1nc(Cc2cccc(C(F)(F)F)c2)sc1-c1ccc(C(N)=O)nc1 | cell-free assay, competition with immobilised ligand | – | 1 µM | remaining binding | 97%
O=C1NC(=O)c2cc(Nc3ccc(F)cc3)c(Nc3ccc(F)cc3)cc21 | cell-free assay | – | 0.5 µM | remaining signal | 96.7%
CNC(=O)Nc1ccc2c(c1)CC[C@@]21OC(=O)N(CC(=O)N(Cc2ccc(F)cc2)[C@@H](C)C(F)(F)F)C1=O | cell-free assay, competition with immobilised ligand | – | 1 µM | remaining binding | 100%
Cn1c2c(Cl)c(Cl)ccc2c2cc[nH]c(=O)c21 | thermal stability, DSF | – | 10 µM | ΔTm | 2.2 °C
